Laboratory results published in ChEMBL document CHEMBL2046293, “Design, synthesis, and biological evaluation of conformationally constrained analogues of naphthol AS-E as inhibitors of CREB-mediated gene transcription” (J Med Chem, 2012).
pIC50: −log10 of the molar value.

What was measured:
[1] = Inhibition of CREB expressed in HEK293T cells assessed as inhibition of forskolin-stimulated CRE transcription incubated for 30 mins prior to forskolin-stimulation measured after 4.5 hrs by luciferase reporter gene assay; assay type: cell-based; details: HEK-293T
Procedure, shortened: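 HEK293T cells transfected with pCRE-RLuc (Lipofectamine 2000), replated after 3 h at 1-2 × 10^4 cells/well and attached overnight. Compounds at various concentrations added 30 min before forskolin (10 μM final), then 4.5 h at 37 °C. Lysate Renilla luciferase read with benzyl-coelenterazine (pH 7.4, 10 μg/mL), normalized to Bradford-dye protein (RLU/μg). IC50 from non-linear regression.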

[2] = Inhibition of CREB kinase-inducible domain/CREB binding protein KID-interacting domain interaction after 20 to 24 hrs by luciferase reporter gene assay

SMILES | pIC50 [1] | pIC50 [2]
O=c1oc2cc3ccccc3cc2c(=O)n1-c1ccc(Cl)cc1 | 4.51 | < 4.30
O=c1[nH]c2cc3ccccc3cc2c(=O)n1-c1ccc(Cl)cc1 | < 4.30 | < 4.30
Clc1ccc(Nc2noc3cc4ccccc4cc23)cc1 | 4.61 | < 4.30
Cn1nc(Nc2ccc(Cl)cc2)c2cc3ccccc3cc21 | < 4.30 | 5.28
Clc1ccc(Nc2ncnc3cc4ccccc4cc23)cc1 | 4.72 | 5.02

Compounds with a higher pIC50 [1], results first:

pIC50 [1] | pIC50 [2] | SMILES
5.32 | 5.06 | Clc1ccc(Nc2n[nH]c3cc4ccccc4cc23)cc1
5.64 | 5.54 | O=C(Nc1ccc(Cl)cc1)c1cc2ccccc2cc1O
